Assay results as given in publication PMC4293084 (Nature communications, 2015).

How the values were obtained:
[1] = system: isolated EIC; settings: cited from earlier work
[2] = system: EI^Q (H189Q); assay: Enzyme kinetic assay; type: biochemical, E. coli; settings: 37°C
Method in brief: (§1)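 Wild-type E. coli Enzyme I or its H189Q or H189A active-site mutant, expressed and purified. PEP hydrolysis to inorganic phosphate and pyruvate was followed spectrophotometrically at 37°C with a coupled phosphate-detection kit. Enzymatic velocities at varying PEP were fit to the Michaelis-Menten equation to give Km. For display, velocities were normalised to each fit's maximum velocity.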

[3] = system: EI^WT; assay: Enzyme kinetic assay; type: biochemical, E. coli; settings: 37°C
Method in brief: as §1

[4] = system: EI^A (H189A); assay: Enzyme kinetic assay; type: biochemical, E. coli; settings: 37°C
Method in brief: as §1

Q: Which Km [1] does the source give for `C=C(OP(=O)(O)O)C(=O)O` [PEP, phosphoenolpyruvate] here?
A: ~370 µM

Q: What about the Km [2] of the same compound?
A: ~130 µM

Q: What about the Km [3] of the same compound?
A: ~330 µM

Q: What about the Km [4] of the same compound?
A: < 50 µM
